# According to ChEMBL document CHEMBL1121387, “Analgesic narcotic antagonists. 1. 8 beta-Alkyl-, 8 beta-acyl-, and 8 beta-(tertiary alcohol)dihydrocodeinones and -dihydromorphinones” (1980):
# Tests used:
# [1] = tested on: Mus musculus; test: Analgesic activity was measured by acetic acid writhing test in mouse by giving subcutaneous injection; format: functional; parameters: unit not given here
# Outline: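 Male albino Charles River mice (18–22 g), five per dose, at least three doses per ED50. Salts are given in distilled water; free bases are dissolved with dilute HCl and then diluted with water. Drug is given s.c. 15 min before i.p. 0.5% HOAc (0.4 mL). Writhes are counted for 20 min, starting 5 min post-HOAc, and compared with controls. ED50 with 95% confidence limits by Litchfield–Wilcoxon.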
# [2] = tested on: Rattus norvegicus; test: Analgesic activity measured by rat tail flick assay following s.c. administration.; format: functional; parameters: unit not given here
# Outline: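 Male albino rats (100–120 g). Two control reaction times are taken 30 min apart before dosing. For agonist activity, test drug is given subcutaneously with no morphine, and tail-flick reaction time is retested 20 min postdrug. Activity is judged against control groups. ED50 values with 95% confidence limits are obtained by Litchfield–Wilcoxon.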
Structure (SMILES),ED50 [1],ED50 [2]
COc1ccc2c3c1O[C@H]1C(=O)C[C@H](c4ccccc4)C4C(C2)N(C)CCC341 (stereo partly specified),>50,
CC[C@H]1CC(=O)[C@@H]2Oc3c(OC)ccc4c3C23CCN(C)C(C4)C13 (stereo partly specified),1.8,20.3
"CCC(C)[C@H]1CC(=O)C2Oc3c(OC)ccc4c3C23CCN(C)C(C4)C13 (single isomer, unassigned; form 1)",>25,
CC[C@@H]1CC(=O)[C@@H]2Oc3c(OC)ccc4c3C23CCN(C)C(C4)C13 (stereo partly specified),3,>30
C[C@H]1CC(=O)[C@@H]2Oc3c(O)ccc4c3C23CCN(C)C(C4)C13 (stereo partly specified),0.24,1.6
COc1ccc2c3c1O[C@H]1C(=O)C[C@H](C4CC4)C4C(C2)N(C)CCC341 (stereo partly specified),42,>25
COc1ccc2c3c1O[C@H]1C(=O)C[C@H](C(C)(C)C)C4C(C2)N(C)CCC341 (stereo partly specified),17.6,>25
C=C[C@H]1CC(=O)[C@@H]2Oc3c(OC)ccc4c3C23CCN(C)C(C4)C13 (stereo partly specified),13.8,130
C=C(C)[C@H]1CC(=O)[C@@H]2Oc3c(OC)ccc4c3C23CCN(C)C(C4)C13 (stereo partly specified),>50,
CCCCCCCC[C@H]1CC(=O)[C@@H]2Oc3c(OC)ccc4c3C23CCN(C)C(C4)C13 (stereo partly specified),25.9,>50
COc1ccc2c3c1O[C@H]1C(=O)C[C@H](C)C4C(C2)N(C)CCC341 (stereo partly specified),4.9,10.2
CCC[C@@H]1CC(=O)[C@@H]2Oc3c(OC)ccc4c3C23CCN(C)C(C4)C13 (stereo partly specified),>25,>25
CCCC[C@H]1CC(=O)[C@@H]2Oc3c(OC)ccc4c3C23CCN(C)C(C4)C13 (stereo partly specified),27,>50
"CCC(C)[C@H]1CC(=O)C2Oc3c(OC)ccc4c3C23CCN(C)C(C4)C13 (single isomer, unassigned; form 2)",14.1,
CC[C@H]1CC(=O)[C@@H]2Oc3c(O)ccc4c3C23CCN(C)C(C4)C13 (stereo partly specified),0.41,1.12
COc1ccc2c3c1O[C@H]1C(=O)C[C@@H](C)C4C(C2)N(C)CCC341 (stereo partly specified),2,3.8
COc1ccc2c3c1O[C@H]1C(=O)C[C@H](C(C)C)C4C(C2)N(C)CCC341 (stereo partly specified),21.7,>55
CCC[C@H]1CC(=O)[C@@H]2Oc3c(OC)ccc4c3C23CCN(C)C(C4)C13 (stereo partly specified),17.5,
